Most compounds without a hit are left out; they make up all but 1% or so of the library.
HSV augment: increases HSV replication in cells | HSV replication augmentation in cells, fold increase | maximum fold increase | 0.005% of 220,000 active; in the data active = maximum fold increase above about 1.5; inconclusive = no clear call, values can overlap the other calls; tested in PC3 cells
Furin inhibitor: blocks human furin protease activity; P09958; purified furin, fluorogenic substrate cleavage; inhibition, % at 20 µM or 30 µM; 0.061% of 220,000 active; AID 463115; in the data active = inhibition above about 25%
Target sequence (P09958 108-714 limits assumed): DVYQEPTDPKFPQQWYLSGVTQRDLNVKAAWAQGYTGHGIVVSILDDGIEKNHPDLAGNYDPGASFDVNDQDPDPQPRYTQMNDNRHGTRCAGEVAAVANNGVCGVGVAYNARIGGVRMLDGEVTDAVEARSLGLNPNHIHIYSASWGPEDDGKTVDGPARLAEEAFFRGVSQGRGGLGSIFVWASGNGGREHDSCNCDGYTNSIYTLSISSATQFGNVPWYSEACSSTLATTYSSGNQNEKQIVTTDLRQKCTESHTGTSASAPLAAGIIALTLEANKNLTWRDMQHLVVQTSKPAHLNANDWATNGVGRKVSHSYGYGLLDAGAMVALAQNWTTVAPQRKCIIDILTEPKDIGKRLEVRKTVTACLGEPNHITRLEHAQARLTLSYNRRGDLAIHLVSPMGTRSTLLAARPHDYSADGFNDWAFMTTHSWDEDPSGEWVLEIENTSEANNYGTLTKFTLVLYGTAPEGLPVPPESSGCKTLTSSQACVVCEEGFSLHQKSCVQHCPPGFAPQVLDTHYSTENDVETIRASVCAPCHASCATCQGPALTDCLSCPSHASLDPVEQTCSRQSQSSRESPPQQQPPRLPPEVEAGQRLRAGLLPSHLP
thrombin 1536: blocks human thrombin protease activity. P00734. alpha-thrombin, Boc-VPR-AMC fluorogenic substrate cleavage. inhibition, % at 5 µM. 0.26% of 220,000 active;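 active = inhibition at or above 40%; inactive = inhibition below 40%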
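Material: Human alpha-thrombin protein | Buffer or medium: pH 7.5 Tris-saline with Tween 20 | Reagent: Boc-VPR-AMC substrate, 15 µM final | Schedule: Reaction at ambient temperature | Detection: AMC fluorescence at 355 nm excitation and 460 nm emission | Evaluation: Percent inhibition scaled between no-compound controls and no-enzyme blanks | Controls: no-compound enzyme wells and no-enzyme blanks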
FXIa inh 1536: inhibitors of human coagulation factor XIa. purified FXIa, Boc-Glu-Ala-Arg-AMC fluorogenic substrate. inhibition, % at 5 µM. 0.14% of 220,000 active;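 active = inhibition of at least 40%; inactive = inhibition below 40%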;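 also: fluorescence of freed AMC excited at 355 nm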
hK5 inh: inhibitors of human kallikrein 5. recombinant hK5, fluorogenic AMC substrate cleavage. inhibition, % at 5 µM. 0.59% of 210,000 active. Q9Y337;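 active = inhibition of 40% or more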
FXIIa inh 1536: inhibitors of human coagulation factor XIIa | purified FXIIa, Boc-QGR-AMC fluorogenic substrate, 2 h | 0.3% of 220,000 active | P00748 | inhibition, % at 5 µM; in the data active = inhibition above about 40%
Of the large screens only hits and unclear results are named; the others gave an inactive call.

COCCCNC(=S)NC1CCCCC1	none
CC(C(=O)NCc1ccccn1)N1C(=O)c2ccccc2C1=O (centres undefined)	thrombin 1536 103.8
N/C(=N\c1nc2ccccc2o1)NC(=O)c1ccccc1F	none
O=C(Nc1ncc(Cc2ccc(SC(F)F)cc2)s1)c1ccc(OC(F)F)cc1	none
COCCn1c(SCC(=O)Nc2sc(C)c(C)c2C#N)nnc1-c1ccc(OC)cc1	hK5 inh 128
O=C(/C=C/c1ccccc1Cl)c1ccc[nH]1	none
NC1=NC(c2cn[nH]c2-c2cccc(F)c2)n2c(nc3ccccc32)N1 (centres undefined)	none
COc1cccc(Nc2ccc(Nc3cccc(OC)c3)nn2)c1	hK5 inh 53.2
COc1ccc(-c2cc(C(F)(F)F)n3nc(C(=O)N4CCOCC4)nc3n2)cc1	none
COc1ccc(CNC(=O)c2nnn(-c3cccc(C(F)(F)F)c3)c2N)cc1	none
Cc1ccc(NC(=O)CSCC(N)=O)cc1C	hK5 inh 41.9, FXIIa inh 1536 41.9
COc1ccc2c(CC(=O)NCc3cccs3)coc2c1	none
COCCNC(=O)CSc1nnc2c(Cl)cc(Cl)cn12	hK5 inh 52.1, FXIIa inh 1536 56.0
Cc1ccc(NC(=O)Cn2cccc2)cc1C	none
O=C(OCC(=O)c1ccc(Cl)s1)c1ccc2ccccc2n1	FXIIa inh 1536 42.7
N#Cc1c(NC(=O)CSc2nnnn2C2CCCC2)sc2c1CCCC2	none
Fc1cc(F)c2nc(N3CCCC3)sc2c1	FXIIa inh 1536 102.6 (no result: HSV augment)
COC(=O)C1C(=O)/C(=C/N(C)C)C(=O)CC1(C)C (centres undefined)	Furin inhibitor 37.7
CCOC(=O)C1CCN(Cc2nc(-c3ccc(OC)c(OC)c3)no2)CC1	none
NC(=O)c1c(N)sc2c1CCC2	FXIIa inh 1536 41.2
CN(Cc1ccon1)C(=O)CC1C(=O)NCCN1CC1CCCCC1 (centres undefined)	FXIa inh 1536 60
COc1ccc(Cn2cnc3c(NS(C)(=O)=O)c(C)c(C)cc32)cc1	none
Cc1cc(C)c(S(C)(=O)=O)c(N(C)N)n1	none
O=Nc1ccc(NOC(=O)c2ccc(Br)cc2)cc1	none
Cc1ccc(C(=O)NCCNc2ccc(Cl)cc2[N+](=O)[O-])o1	FXIIa inh 1536 59.9
CCN(CC)S(=O)(=O)c1cc(C(=O)N(C)CC(=O)Nc2ccc(Cl)cc2)ccc1Cl	none
CCc1oc(C(=O)OC)cc1CSC(=N)N	none
COc1ccc(-c2cc(C(=O)c3c(N)n(C)c(=O)n(C)c3=O)c3ccccc3n2)cc1OC	FXIIa inh 1536 42.0
COc1cccc(CNc2nc3ccc(C)cc3n3cnnc23)c1	none
CCSc1nnc2c(Cl)cc(Cl)cn12	none
CCCCc1c(C)nc2ccc(Br)cc2c1SCCC#N	thrombin 1536 98.8, hK5 inh 47.3
COc1cccc(Nc2ccccc2C(=O)O)c1	none
Cc1ccc(C(=O)CSc2nc(C)cc(C)c2C(N)=O)cc1	thrombin 1536 104, hK5 inh 49
COc1ccc(/C=C2\CCCC3C2=NN(C(=O)COC(=O)CNC(=O)c2ccccc2)C3c2ccc(OC)cc2)cc1 (centres undefined)	hK5 inh 47.0
Nc1sc2c(c1C(=O)NC1CCS(=O)(=O)C1)CCC2 (centres undefined)	hK5 inh 45.0
CC(C)NC(=O)CSc1nc(N)c(NC(=O)c2ccco2)c(=O)[nH]1	none
Cc1ccc(C)c(Nc2c(F)c(F)c(F)c(F)c2C(=O)O)c1	none
O=C(N/N=C/c1cc([N+](=O)[O-])ccc1O)c1cccc2cc[nH]c12	hK5 inh 60.3
Cc1ccccc1Cn1cnc2c(NS(C)(=O)=O)c(C)c(C)cc21	FXIIa inh 1536 41
CCN1CCN(CC(=O)Nc2cc(C)on2)CC1	FXIa inh 1536 45.5, hK5 inh 41.6
CCNCCNc1ccc(Cl)cc1[N+](=O)[O-]	none (no result: thrombin 1536, FXIa inh 1536, hK5 inh, FXIIa inh 1536)
CC1=CC(=NOC(=O)c2cccc([N+](=O)[O-])c2)C=C(C)C1=O	none
CCOC(=O)C1=C(C)NC(=S)N(C(C)=O)C1c1ccc(OC)c(OC)c1 (centres undefined)	hK5 inh 48, FXIIa inh 1536 48
CSc1cccc(NC(=S)N(CCN(C)C)C(C)c2ccncc2)c1 (centres undefined)	none
O=C(NCc1ccco1)c1ccc2c(c1)CCO2	hK5 inh 53.3, FXIIa inh 1536 52.2
CC(Oc1ccccc1)C(=O)NC1=NCCS1 (centres undefined)	none (no result: hK5 inh)
O=C(CNC(=O)c1ccc(N2C(=O)c3ccccc3C2=O)cc1)OCC(=O)c1ccccc1	none
COc1cc(C(=O)O/N=C2\C=CC(=O)C(C)=C2)cc(OC)c1OC	FXIIa inh 1536 96.2
COc1ccc(N(Cc2cc3cccc(C)c3[nH]c2=O)C(=O)C2CCCO2)cc1 (centres undefined)	hK5 inh 54.0
COc1cccc(Nc2nc3ccccc3n3cnnc23)c1	hK5 inh 64.0
CCOCCCn1c(=S)[nH]c2cc(C(=O)NCCCN(CC)CC)ccc2c1=O	none
O=C(NCC1CCN(S(=O)(=O)c2ccccc2)CC1)Nc1ccc(F)cc1F	none
CSc1ccc(NC(=O)Nc2cccn(Cc3ccccc3)c2=O)cc1	hK5 inh 66.1
CC1=CC2=C(OC1N(C)C)c1cccc3cccc(c13)C2=O (centres undefined)	hK5 inh 50.2
COc1cc(C(=O)ON=C2C=C(C)C(=O)C(C)=C2)cc(OC)c1OC	FXIIa inh 1536 90.1
O=C(COC(=O)Cn1cnc2ccccc2c1=O)Nc1cc(Cl)ccc1[N+](=O)[O-]	thrombin 1536 65.0
N/C(=N\c1nc2ccccc2o1)NC(=O)c1ccccc1NC(=O)c1ccccc1	thrombin 1536 52
CSc1ccc(-c2nc(CN3CCCCC3c3cccnc3)c(C)o2)cc1 (centres undefined)	none
COc1ccccc1N(Cc1ccccc1)S(=O)(=O)c1cc(C(=O)O)ccc1Cl	none
Cc1ccc(-c2nnc(SCC(=O)Nc3sc(C)c(C)c3C#N)n2C)cc1	none
Cc1sc(NC(=O)CSc2nnnn2C2CCCC2)c(C#N)c1C	FXIIa inh 1536 44
COc1cccc(CNc2ccc(S(N)(=O)=O)cc2)c1OC	FXIIa inh 1536 107
CCCCc1nc(N)c(C#N)c(-c2ccco2)c1CCC	none
CCc1ccc(C(=O)COC(=O)CNC(=O)c2ccc(N3C(=O)c4ccccc4C3=O)cc2)cc1	hK5 inh 43.7
Cn1c(=O)[nH]c(=O)c2c1nc(NCc1ccco1)n2Cc1ccccc1Cl	none
Cn1c(N)c(C(=O)c2cc(-c3ccncc3)nc3ccccc23)c(=O)n(C)c1=O	none
CC(=O)c1c(N2CCC(C(N)=O)CC2)nc(=S)n(-c2ccccc2)c1C	hK5 inh 45.3
Cc1cc(O)c(C(=O)Cc2csc(C)n2)c(O)c1	none

Screening results deposited in PubChem BioAssay by several laboratories.
